Test results published in ChEMBL document CHEMBL4130613, “Identification and Proposed Relative and Absolute Configurations of Niphimycins C-E from the Marine-Derived Streptomyces sp. IMB7-145 by Genomic Analysis” (J Nat Prod, 2018).
≈ marks a conversion by molar mass, not a printed value. Calls of active or inactive are those of the source. The rule behind the calls is not given here.

Key:
Serratia marcescens = assay: Antibacterial activity against Serratia marcescens ATCC 21074 after 18 hrs by agar dilution method; format: functional; settings: ATCC 21074, 18 h
Pseudomonas aeruginosa [1] = assay: Antibacterial activity against Pseudomonas aeruginosa 12-16 after 18 hrs by agar dilution method; format: functional; settings: 12-16, 18 h
Candida albicans = assay: Antifungal activity against Candida albicans ATCC 10231 after 18 hrs by agar dilution method; format: functional; settings: ATCC 10231, 18 h
Klebsiella aerogenes = assay: Antibacterial activity against Enterobacter aerogenes ATCC 13048 after 18 hrs by agar dilution method; format: functional; settings: ATCC 13048, 18 h
Klebsiella pneumoniae [2] = assay: Antibacterial activity against NDM-1 positive Klebsiella pneumoniae ATCC BAA-2146 after 18 hrs by agar dilution method; format: functional; settings: ATCC BAA-2146, 18 h
Klebsiella pneumoniae [3] = assay: Antibacterial activity against extended-spectrum beta-lactamase-negative Klebsiella pneumoniae 7 after 18 hrs by agar dilution method; format: functional; settings: Klebsiella pneumoniae, 7, 18 h
Morganella morganii = assay: Antibacterial activity against Morganella morganii ATCC 25830 after 18 hrs by agar dilution method; format: functional; settings: ATCC 25830, 18 h
Enterobacter cloacae = assay: Antibacterial activity against Enterobacter cloacae ATCC 43560 after 18 hrs by agar dilution method; format: functional; settings: ATCC 43560, 18 h
Klebsiella pneumoniae [4] = assay: Antibacterial activity against extended-spectrum beta-lactamase-positive Klebsiella pneumoniae 12-8 after 18 hrs by agar dilution method; format: functional; settings: 12-8, 18 h
Escherichia coli [5] = assay: Antibacterial activity against extended-spectrum beta-lactamase-negative Escherichia coli ATCC 25922 after 18 hrs by agar dilution method; format: functional; settings: ATCC 25922, 18 h
Escherichia coli [6] = assay: Antibacterial activity against extended-spectrum beta-lactamase-negative Escherichia coli 1515 after 18 hrs by agar dilution method; format: functional; settings: Escherichia coli, 1515, 18 h
Proteus vulgaris = assay: Antibacterial activity against Proteus vulgaris ATCC 29905 after 18 hrs by agar dilution method; format: functional; settings: ATCC 29905, 18 h
HeLa = assay: Cytotoxicity against human HeLa cells after 48 hrs by SRB assay; format: functional, cell-based
Method in brief: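 HeLa human cervical carcinoma cells obtained from ATCC. Cytotoxicity was read by sulforhodamine B staining following an earlier published protocol, with doxorubicin hydrochloride as positive control. Values are reported as IC50.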

Providencia rettgeri = assay: Antibacterial activity against Providencia rettgeri ATCC 31052 after 18 hrs by agar dilution method; format: functional; settings: ATCC 31052, 18 h
Enterococcus faecium [7] = assay: Antibacterial activity against vancomycin-resistant Enterococcus faecium 12-1 after 18 hrs by agar dilution method; format: functional
Escherichia coli [8] = assay: Antibacterial activity against extended-spectrum beta-lactamase-positive Escherichia coli 12-15 after 18 hrs by agar dilution method; format: functional; settings: 12-15, 18 h
Klebsiella pneumoniae [9] = assay: Antibacterial activity against extended-spectrum beta-lactamase-negative Klebsiella pneumoniae 12-4 after 18 hrs by agar dilution method; format: functional; settings: 12-4, 18 h
Pseudomonas aeruginosa [10] = assay: Antibacterial activity against Pseudomonas aeruginosa PAO1 after 18 hrs by agar dilution method; format: functional; settings: PAO1, 18 h
Klebsiella pneumoniae [11] = assay: Antibacterial activity against extended-spectrum beta-lactamase-positive Klebsiella pneumoniae ATCC 700603 after 18 hrs by agar dilution method; format: functional; settings: Klebsiella pneumoniae, 700603, 18 h
Staphylococcus aureus [12] = assay: Antibacterial activity against methicillin-resistant Staphylococcus aureus ATCC 33591 after 18 hrs by agar dilution method; format: functional
Escherichia coli [13] = assay: Antibacterial activity against extended-spectrum beta-lactamase-negative Escherichia coli 12-14 after 18 hrs by agar dilution method; format: functional; settings: 12-14, 18 h
Pseudomonas aeruginosa [14] = assay: Antibacterial activity against Pseudomonas aeruginosa ATCC 27853 after 18 hrs by agar dilution method; format: functional; settings: ATCC 27853, 18 h
[15] = tested on: Staphylococcus epidermidis; assay: Antibacterial activity against methicillin-resistant Staphylococcus epidermidis 12-8 after 18 hrs by agar dilution method; format: functional
[16] = tested on: Acinetobacter calcoaceticus; assay: Antibacterial activity against Acinetobacter calcoaceticus ATCC 19606 after 18 hrs by agar dilution method; format: functional; settings: ATCC 19606, 18 h
Staphylococcus aureus [17] = assay: Antibacterial activity against methicillin-resistant Staphylococcus aureus 12-33 after 18 hrs by agar dilution method; format: functional
[18] = tested on: Stenotrophomonas maltophilia; assay: Antibacterial activity against Stenotrophomonas maltophilia ATCC 13636 after 18 hrs by agar dilution method; format: functional; settings: ATCC 13636, 18 h
Enterococcus faecium [19] = assay: Antibacterial activity against vancomycin-resistant Enterococcus faecium ATCC 700221 after 18 hrs by agar dilution method; format: functional
Enterococcus faecalis [20] = assay: Antibacterial activity against vancomycin-resistant Enterococcus faecalis ATCC 51299 after 18 hrs by agar dilution method; format: functional
Citrobacter freundii = assay: Antibacterial activity against Citrobacter freundii ATCC 43864 after 18 hrs by agar dilution method; format: functional; settings: ATCC 43864, 18 h
Proteus mirabilis = assay: Antibacterial activity against Proteus mirabilis 12-6 after 18 hrs by agar dilution method; format: functional; settings: 12-6, 18 h
Enterococcus faecalis [21] = assay: Antibacterial activity against vancomycin-resistant Enterococcus faecalis 09-9 after 18 hrs by agar dilution method; format: functional

SMILES | MIC (Serratia marcescens) [µg/mL] | MIC (Pseudomonas aeruginosa [1]) [µg/mL] | MIC (Candida albicans) [µg/mL] | MIC (Klebsiella aerogenes) [µg/mL] | MIC (Klebsiella pneumoniae [2]) [µg/mL] | MIC (Klebsiella pneumoniae [3]) [µg/mL] | MIC (Morganella morganii) [µg/mL] | MIC (Enterobacter cloacae) [µg/mL] | MIC (Klebsiella pneumoniae [4]) [µg/mL] | MIC (Escherichia coli [5]) [µg/mL] | MIC (Escherichia coli [6]) [µg/mL] | MIC (Proteus vulgaris) [µg/mL] | IC50 (HeLa) [µM] | MIC (Providencia rettgeri) [µg/mL] | Activity (Enterococcus faecium [7]) | MIC (Escherichia coli [8]) [µg/mL] | MIC (Klebsiella pneumoniae [9]) [µg/mL] | MIC (Pseudomonas aeruginosa [10]) [µg/mL] | MIC (Klebsiella pneumoniae [11]) [µg/mL] | Activity (Staphylococcus aureus [12]) | other results
CNC(=N)NCCC/C=C/CCC[C@H](C)C[C@H](C)[C@H]1OC(=O)[C@H](C)[C@H](O)/C=C/[C@H](C)[C@H](O)C[C@H](O)[C@H](C)[C@@H](O)CC[C@H](C)[C@H](O)C[C@]2(O)O[C@H](C[C@@H](O)C[C@H](OC(=O)CC(=O)O)C[C@@H](O)[C@H](C)[C@H](O)/C=C/C=C/[C@@H]1C)C[C@H](OC(=O)CC(=O)O)[C@H]2O | > 64 | > 64 | 8 to 32 (≈ 6.51 to 26 µM) | > 64 | > 64 | > 64 | > 64 | > 64 | > 64 | > 64 | > 64 | > 64 | > 10 | > 64 | Active | > 64 | > 64 | > 64 | > 64 | Active | MIC (Escherichia coli [13]): > 64 µg/mL; MIC (Pseudomonas aeruginosa [14]): > 64 µg/mL; Activity [15]: Active; MIC [16]: > 64 µg/mL; Activity (Staphylococcus aureus [17]): Active; MIC [18]: > 64 µg/mL; Activity (Enterococcus faecium [19]): Active; Activity (Enterococcus faecalis [20]): Active; MIC (Citrobacter freundii): > 64 µg/mL; MIC (Proteus mirabilis): > 64 µg/mL; Activity (Enterococcus faecalis [21]): Active
CNC(=N)NCCC/C=C/CCC[C@H](C)C[C@H](C)[C@H]1OC(=O)[C@H](C)[C@H](O)/C=C/[C@H](C)[C@H](O)C[C@H](O)[C@H](C)[C@@H](O)CC[C@H](C)[C@H](O)C[C@]2(OC)O[C@H](C[C@@H](OC(=O)CC(=O)O)C[C@H](O)C[C@@H](O)[C@H](C)[C@H](O)/C=C/C=C/[C@@H]1C)C[C@H](O)[C@H]2O | > 64 | > 64 | 8 to 32 (≈ 6.92 to 27.7 µM) | > 64 | > 64 | > 64 | > 64 | > 64 | > 64 | > 64 | > 64 | > 64 | 3 to 9 | > 64 | Active | > 64 | > 64 | > 64 | > 64 | Active | MIC (Escherichia coli [13]): > 64 µg/mL; MIC (Pseudomonas aeruginosa [14]): > 64 µg/mL; Activity [15]: Active; MIC [16]: > 64 µg/mL; Activity (Staphylococcus aureus [17]): Active; MIC [18]: > 64 µg/mL; Activity (Enterococcus faecium [19]): Active; Activity (Enterococcus faecalis [20]): Active; MIC (Citrobacter freundii): > 64 µg/mL; MIC (Proteus mirabilis): > 64 µg/mL; Activity (Enterococcus faecalis [21]): Active
CNC(=N)NCCC/C=C/CCC[C@H](C)C[C@H](C)[C@H]1OC(=O)[C@H](C)[C@H](O)/C=C/[C@H](C)[C@H](O)C[C@H](O)[C@H](C)[C@@H](O)CC[C@H](C)[C@H](O)CC(O)[C@H](O)[C@@H](O)C[C@H](O)C[C@@H](O)C[C@H](O)C[C@@H](O)[C@H](C)[C@H](O)/C=C/C=C/[C@@H]1C (stereo partly specified) | > 64 | > 64 | 8 to 32 (≈ 7.56 to 30.2 µM) | > 64 | > 64 | > 64 | > 64 | > 64 | > 64 | > 64 | > 64 | > 64 | > 10 | > 64 | Active | > 64 | > 64 | > 64 | > 64 | Active | MIC (Escherichia coli [13]): > 64 µg/mL; MIC (Pseudomonas aeruginosa [14]): > 64 µg/mL; Activity [15]: Active; MIC [16]: > 64 µg/mL; Activity (Staphylococcus aureus [17]): Active; MIC [18]: > 64 µg/mL; Activity (Enterococcus faecium [19]): Active; Activity (Enterococcus faecalis [20]): Active; MIC (Citrobacter freundii): > 64 µg/mL; MIC (Proteus mirabilis): > 64 µg/mL; Activity (Enterococcus faecalis [21]): Active
CNC(=N)NCCC/C=C/CCC[C@H](C)C[C@H](C)[C@H]1OC(=O)[C@H](C)[C@H](O)/C=C/[C@H](C)[C@H](O)C[C@H](O)[C@H](C)[C@@H](O)CC[C@H](C)[C@H](O)C[C@]2(O)O[C@H](C[C@@H](OC(=O)CC(=O)O)C[C@H](O)C[C@@H](O)[C@H](C)[C@H](O)/C=C/C=C/[C@@H]1C)C[C@H](OC(=O)CC(=O)O)[C@H]2O | > 64 | > 64 | 8 to 32 (≈ 6.51 to 26 µM) | > 64 | > 64 | > 64 | > 64 | > 64 | > 64 | > 64 | > 64 | > 64 | 3 to 9 | > 64 | Active | > 64 | > 64 | > 64 | > 64 | Active | MIC (Escherichia coli [13]): > 64 µg/mL; MIC (Pseudomonas aeruginosa [14]): > 64 µg/mL; Activity [15]: Active; MIC [16]: > 64 µg/mL; Activity (Staphylococcus aureus [17]): Active; MIC [18]: > 64 µg/mL; Activity (Enterococcus faecium [19]): Active; Activity (Enterococcus faecalis [20]): Active; MIC (Citrobacter freundii): > 64 µg/mL; MIC (Proteus mirabilis): > 64 µg/mL; Activity (Enterococcus faecalis [21]): Active
CNC(=N)NCCC/C=C/CCC[C@H](C)C[C@H](C)[C@H]1OC(=O)[C@H](C)[C@H](O)/C=C/[C@H](C)[C@H](O)C[C@H](O)[C@H](C)[C@@H](O)CC[C@H](C)[C@H](OC(=O)CC(=O)O)C[C@]2(O)O[C@H](C[C@@H](OC(=O)CC(=O)O)C[C@H](O)C[C@@H](O)[C@H](C)[C@H](O)/C=C/C=C/[C@@H]1C)C[C@H](O)[C@H]2O | > 64 | > 64 | 8 to 32 (≈ 6.51 to 26 µM) | > 64 | > 64 | > 64 | > 64 | > 64 | > 64 | > 64 | > 64 | > 64 | 3 to 9 | > 64 | Active | > 64 | > 64 | > 64 | > 64 | Active | MIC (Escherichia coli [13]): > 64 µg/mL; MIC (Pseudomonas aeruginosa [14]): > 64 µg/mL; Activity [15]: Active; MIC [16]: > 64 µg/mL; Activity (Staphylococcus aureus [17]): Active; MIC [18]: > 64 µg/mL; Activity (Enterococcus faecium [19]): Active; Activity (Enterococcus faecalis [20]): Active; MIC (Citrobacter freundii): > 64 µg/mL; MIC (Proteus mirabilis): > 64 µg/mL; Activity (Enterococcus faecalis [21]): Active
CNC(=N)NCCC/C=C/CCC[C@H](C)C[C@H](C)[C@@H](O)[C@@H](C)/C=C/C=C/[C@@H](O)[C@@H](C)[C@H](O)C[C@@H](O)C[C@H](O)C[C@@H](O)C[C@H](O)[C@@H](O)C(O)C[C@@H](O)[C@@H](C)CC[C@H](O)[C@@H](C)[C@@H](O)C[C@@H](O)[C@@H](C)/C=C/[C@@H](O)[C@@H](C)C(=O)O (stereo partly specified) | > 64 | > 64 | 8 to 32 (≈ 7.43 to 29.7 µM) | > 64 | > 64 | > 64 | > 64 | > 64 | > 64 | > 64 | > 64 | > 64 | > 10 | > 64 | Active | > 64 | > 64 | > 64 | > 64 | Active | MIC (Escherichia coli [13]): > 64 µg/mL; MIC (Pseudomonas aeruginosa [14]): > 64 µg/mL; Activity [15]: Active; MIC [16]: > 64 µg/mL; Activity (Staphylococcus aureus [17]): Active; MIC [18]: > 64 µg/mL; Activity (Enterococcus faecium [19]): Active; Activity (Enterococcus faecalis [20]): Active; MIC (Citrobacter freundii): > 64 µg/mL; MIC (Proteus mirabilis): > 64 µg/mL; Activity (Enterococcus faecalis [21]): Active
